# CSC inhib: cancer stem cell inhibition | cancer stem cell-like cells viability, luminescence | 1.1% of 300,000 active | inhibition, % at 7.5 µM; in the data active = inhibition above about 75%; inconclusive = no clear call, values can overlap the other calls; tested in HMLE shEcad cells
# GRIN3A LBD mod: NR3A (human) ligand-binding domain modulation | NR3A LBD differential scanning fluorimetry, Tm shift; 0% = protein alone, 100% = glycine-bound protein | 2.5% of 340,000 active | Tm shift relative to glycine control, % at 25 µM;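 active = melting temperature shift of at least 10% of the positive control shift, at one fixed dose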
# CHOP inhibitor: CHOP inhibition in unfolded protein response | CHO-K1 CHOP-promoter luciferase, tunicamycin-induced, 15-18 h | inhibition, % at 10 µM | 3.8% of 220,000 active | AID 2732;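 active = compounds that reduced the stress-induced luciferase reporter signal by more than about 70% of percent inhibition, limit read from the data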
# PREPL inhibitor: human PREPL enzyme inhibition | recombinant PREPL, fluorescence polarization activity-based probe | AID 2751 | 0.68% of 320,000 active | inhibition, % at 5.96 µM; in the data active = inhibition above about 43%
# Target sequence (Q4J6C6 whole entry, looked up): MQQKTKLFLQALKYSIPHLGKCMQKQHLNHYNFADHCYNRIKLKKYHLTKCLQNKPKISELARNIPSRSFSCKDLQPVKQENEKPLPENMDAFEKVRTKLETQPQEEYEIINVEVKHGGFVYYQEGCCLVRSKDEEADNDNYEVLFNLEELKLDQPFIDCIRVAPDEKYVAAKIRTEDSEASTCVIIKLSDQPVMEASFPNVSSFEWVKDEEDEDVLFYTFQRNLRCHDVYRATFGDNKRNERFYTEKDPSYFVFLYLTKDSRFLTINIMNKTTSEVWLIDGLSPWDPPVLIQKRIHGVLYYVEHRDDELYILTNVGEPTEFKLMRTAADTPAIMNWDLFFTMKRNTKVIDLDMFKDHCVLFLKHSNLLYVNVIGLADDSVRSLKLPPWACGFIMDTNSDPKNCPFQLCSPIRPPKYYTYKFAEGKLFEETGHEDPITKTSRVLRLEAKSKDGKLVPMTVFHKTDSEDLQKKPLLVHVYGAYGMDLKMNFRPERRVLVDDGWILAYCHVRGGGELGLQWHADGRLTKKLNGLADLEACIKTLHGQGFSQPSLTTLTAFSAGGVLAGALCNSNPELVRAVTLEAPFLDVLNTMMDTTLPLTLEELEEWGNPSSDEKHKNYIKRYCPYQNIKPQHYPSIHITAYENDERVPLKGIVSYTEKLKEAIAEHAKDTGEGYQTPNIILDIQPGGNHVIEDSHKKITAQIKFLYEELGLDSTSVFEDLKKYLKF
# Beta cell apopt: beta cell apoptosis inhibition | INS-1E cytokine-induced death, ATP luminescence, 48 h; percent of positive-control rescue, neutral wells zero | protection from apoptosis, % (concentration not given with the values) | 0.8% of 300,000 active | AID 435005;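 active = Every replicate reaches about 75%, or at least half do and their mean reaches it too, limit read from the data; inconclusive = At least half of replicates reach the limit but their mean does not; inactive = Under half of replicates reach the limit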;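 also: higher means more ATP so stronger rescue from cytokine killing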
# T cruzi inh: blocks replication of Trypanosoma cruzi; T. cruzi beta-gal in NIH3T3, luminescence, 90 h; inhibition, % (concentration not given with the values); 1.4% of 300,000 active;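 active = mean inhibition across valid replicates above about 55%, limit read from the data; inconclusive = mean below that limit but half or more replicates reach it; inactive = mean below it, under half of replicates reach it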;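 also: signal also drops with host cell toxicity which is not excluded here; higher percent means less beta-gal luminescence so fewer parasites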
#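 Assay system: NIH/3T3 fibroblasts plus reporter T. cruzi. Amount: NIH/3T3 cells, 5,000 per well. Buffer or medium: DMEM, 2% fetal bovine serum. Doses: compound pinned at 50 nL/well, DMSO. Schedule: ≥90 h infection period, 3 h prior cell attachment. Signal: luminescent β-galactosidase signal after 60 min lysis. Read-out: parasite load inhibition, %.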
# Hits are given with their value; 0 = inactive; ? = inconclusive; - = no result given; ! = not confirmed by another sample. In the library only some 6.7% were active in any assay of this set; here they are far more common.
SMILES,CSC inhib,GRIN3A LBD mod,CHOP inhibitor,PREPL inhibitor,Beta cell apopt,T cruzi inh
COc1ccc(-c2cc(C(F)(F)F)nc(NCc3ccco3)n2)cc1OC,0,0,75,0,0,0
O=C(N/N=C(\c1ccccc1)c1ccccn1)c1ccccc1Cl,0,0,-,0,94,62
O=C(NCCc1ccccc1)[C@@H]1CC=C[C@@H]2CCN(Cc3ccc(Cl)c(Cl)c3)C(=O)[C@@H]21,0,0,-,0,99,0
CCOC(=O)c1sc(N(Cc2ccccc2)C(=O)COC(=O)c2ccc(O)cc2)nc1C,0,29,0,0,0,0
O=C(Cn1c(C(F)(F)F)nc2ccccc21)N/N=C/c1ccco1,0,0,0,0,-,0
O=C(CN(c1cccc(C(F)(F)F)c1)S(=O)(=O)c1ccc(Cl)c([N+](=O)[O-])c1)NCc1ccc(F)cc1,185,0,0,0,0,0
Cc1nn(Cc2ccc(Cl)c(Cl)c2)c(C)c1NC(=O)c1cc(-c2ccco2)on1,0,0,86.5,0,0,0
Oc1ccccc1-c1cc(-c2ccco2)[nH]n1,0,0,0,0,0,0
CC[C@]12c3[nH]c4ccccc4c3CCN1C(=O)C(CC(=O)NCCCN(C)C)C[C@@H]2C(=O)N1CCN(C(=O)c2ccco2)CC1 (stereo partly specified),0,0,-,0,0,-
Cc1cc(N2CCCCC2)nc(NCc2ccccc2)n1,-,0,0,0,0,56
CN1CCN(c2ccc(S(=O)(=O)N3CCOCC3)cc2NC(=O)COc2ccc(F)cc2Cl)CC1,0,0,-,0,0,0
Cc1cc(Br)ccc1NC(=O)CNC(=O)Cn1ncc(Cl)c(Cl)c1=O,83.2,0,105.8,0,0,0
CC(C(=O)Nc1ccc(F)c(F)c1F)N(C)CC(=O)Nc1ccccc1Br (stereo unspecified),0,0,0,0,0,102
O=C(CCN1C(=O)/C(=C\c2ccc(F)cc2)SC1=S)Nc1ccc(O)cc1,0,0,-,0,0,0
NC(=O)c1cc([N+](=O)[O-])ccc1Nc1ccccc1,0,0,-,0,0,-
N#Cc1c(NC(=O)CSc2nnc(-c3ccco3)n2-c2ccccc2)sc2c1CCC2,0,0,0,0,0,0
Cc1nn(CC(=O)Nc2sc3c(c2C#N)CCC(C(C)(C)C)C3)c(C)c1[N+](=O)[O-] (stereo unspecified),0,14,89,0,0,0
CCOP(=O)(OCC)c1nc(-c2cccc3ccccc23)oc1NCCc1ccc(OC)cc1,0,16,0,0,0,0
O=C(Nc1ccc(S(=O)(=O)N2CCOCC2)cc1)c1ccc(F)cc1,0,38,-,0,0,0
CCOc1ccc(N(C(=O)c2snc(C(N)=O)c2N)C(C(=O)NC2CCCC2)c2ccncc2)cc1 (stereo unspecified),0,0,-,0,0,0
CC(Cl)C(=O)NC(=O)NC12CC3CC(CC(C3)C1)C2 (stereo unspecified),0,0,0,0,0,0
Cc1ccc(-c2[nH]ncc2/C=C(\C#N)C(=O)NC2CCCCC2)cc1,-,0,72,0,0,0
C=CCNC(=S)NNC(=O)c1ccccc1OCC,0,0,0,0,0,0
Cc1ccc(N2CCN(/N=C/c3sccc3C)CC2)cc1,0,0,0,0,0,-
CC(C)c1csc(CN2CCC(CO)(Cc3cccc(F)c3)CC2)n1,0,0,0,0,0,68
SMILES,CSC inhib,GRIN3A LBD mod,CHOP inhibitor,PREPL inhibitor,Beta cell apopt,T cruzi inh
CC(Oc1ccc(F)cc1)C(=O)Nc1ccc2ccccc2c1 (stereo unspecified),0,0,0,0,0,0
CC1=C(C(=O)OC2CCC(C)CC2)C(c2ccc(O)c([N+](=O)[O-])c2)NC(=O)N1 (stereo unspecified),0,0,-,0,0,0
C=C(C)C1CC=C(C)/C(=N/NC(=O)COc2ccc(C)cc2)C1 (stereo unspecified),0,0,70,0,0,0
O=C(CN1CCC(NC(=O)c2ccco2)CC1)Nc1ccccc1[N+](=O)[O-],0,-,0,0,0,0
CCOC(=O)Cc1csc(NC(=O)CSc2nnc(-c3ccc(OC)cc3)n2C)n1,0,0,0,0,0,70
O=c1[nH]c(-c2ccc(F)cc2)nc2c1sc(=S)n2-c1ccccc1,0,0,0,0,0,0
c1ccc(-c2cc(N3CCOCC3)nc(-c3ccccc3)n2)cc1,0,0,89,0,0,0
COc1ccc(N=Nc2n(C)c3ccccc3[n+]2C)cc1,-,-,0,-,-,64
Cc1ccc(NC(=O)CS(=O)CC(=O)N(C(C)C(=O)NC2CCCCC2)C(C)(C)C)cc1 (stereo unspecified),0,0,0,0,0,0
COC(=O)C1=C(C)N(Cc2ccccc2)C(=NCc2cccc(C(F)(F)F)c2)N[C@H]1c1cccc(C(F)(F)F)c1,-,0,-,0,99,-
COC(=O)c1cc(C(=O)c2ccc(Cl)cc2Cl)cn1C,0,0,71.7,0,0,0
NC(=O)NC(=O)COC(=O)CCSc1ccccc1,0,0,0,0,-,0
C[C@@H]1CN([C@@H](C)CO)C(=O)c2cccc(NS(C)(=O)=O)c2O[C@H]1CN(C)CC1CCCCC1,-,0,-,0,0,-
Cc1ccc(N(CC(=O)NC2CCCCC2)S(=O)(=O)c2cccs2)cc1,0,0,-,0,0,0
O=C(CCc1nnc(COc2ccccc2)o1)NCCc1cccs1,0,0,0,0,0,0
COc1cc(/C=N/Nc2ccccc2[N+](=O)[O-])cc(OC)c1O,0,0,0,0,0,0
COc1ccc(-n2nc([N+](=O)[O-])c(=NCc3ccc4c(c3)OCO4)n2O)cc1,0,0,0,0,0,0
COc1ccc(N/N=C(C)/C(=N/O)C(=O)Nc2ccccc2)cc1,0,0,0,0,0,0
Cc1ccc(NC(=O)CSc2nc3c([nH]c4ccccc43)c(=O)n2C)cc1,0,0,0,0,0,0
CCOC(=O)CSc1n[nH]c(NC(=O)NC(C)C)n1,0,0,0,0,0,0
Cc1cccc(NC(=O)CNC(=O)CSc2nnc(C(F)(F)F)n2C)c1C,0,0,-,0,0,-
Cc1ccc(C)c(N2CCN(C(=O)c3ccc(CSc4nc5ccncc5[nH]4)cc3)CC2)c1,-,0,72,0,0,0
O=C(NCC(=O)N1CCc2ccccc2C1)c1ccccc1Cl,0,0,-,-,0,0
CC(C)(C)c1ccc(S(=O)(=O)N2CCN(Cc3cc4c(cc3O)OCO4)CC2)cc1,-,0,-,0,0,-
c1ccc(-c2cccc(-c3ccccn3)n2)nc1,107,0,-,0,82,0
Cc1c(Cc2ccccc2)c(NCCN(C)C)n2c(nc3ccccc32)c1C#N,0,0,0,0,0,55.6

# From PubChem BioAssay
